Here are results for two compounds from ChEMBL document CHEMBL5252514, “Conopeptide-Derived κ-Opioid Agonists (Conorphins): Potent, Selective, and Metabolic Stable Dynorphin A Mimetics with Antinociceptive Properties” (J Med Chem, 2016).

Structures are written as SMILES. pKi: −log10 of the molar value. Where a SMILES comes first, the peptide text is derived from it.

Data set [1] deals with Kappa-type opioid receptor (Homo sapiens, UniProt P41145). Description: Displacement of [3H]U69593 from human kappa opioid receptor expressed in CHO-K1 cells incubated for 1 hr by 1450 microbeta scintillation counter analysis. Format: cell-based. In outline:
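Membranes from transiently KOR-transfected CHO-K1 cells (~2 µg/well) used in SPA with 3H-U69,593 (1 nM). Competitor ranged 1 pM–10 µM in 50 mM Tris-HCl pH 7.4, 5 mM MgCl2, 0.1% BSA. Incubated 1 h at room temperature with shaking. Nonspecific binding defined with 10 µM dynorphin A. Sigmoidal dose-response fit; at least three independent experiments in triplicate.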
(Displacement assays read how much labelled ligand stays bound in the presence of the test substance.)

Data set [2] in a line: Metabolic stability in Wistar rat plasma assessed as half life by HPLC analysis. The format is ADME, cell-free. In outline: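 Peptide at 1 mg/mL in sterile PBS pH 7.4 was mixed 1:1 with thawed, centrifuged Wistar rat plasma supernatant and incubated at 37°C in triplicate. Samples at 0, 1, 2, 3, 4, 6 and 24 h were quenched with acetonitrile and then 2% TFA/water, and analysed by HPLC with inline electrospray MS.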

Sequence of Kappa-type opioid receptor (P41145 whole entry): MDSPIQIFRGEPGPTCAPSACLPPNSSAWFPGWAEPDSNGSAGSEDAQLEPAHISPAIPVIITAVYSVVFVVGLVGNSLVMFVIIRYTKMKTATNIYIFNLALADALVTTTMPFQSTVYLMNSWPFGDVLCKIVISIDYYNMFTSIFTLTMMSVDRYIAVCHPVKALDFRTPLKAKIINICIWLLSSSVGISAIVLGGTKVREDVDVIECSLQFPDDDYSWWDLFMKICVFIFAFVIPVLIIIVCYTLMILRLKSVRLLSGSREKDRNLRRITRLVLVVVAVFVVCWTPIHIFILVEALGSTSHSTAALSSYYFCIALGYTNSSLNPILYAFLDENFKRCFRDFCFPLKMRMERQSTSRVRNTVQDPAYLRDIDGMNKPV

Consider `CC[C@H](C)[C@H](NC(=O)[C@H](CCC(N)=O)NC(=O)[C@H](CCCNC(=N)N)NC(=O)[C@@H](N)CCCNC(=N)N)C(N)=O` (H-RRQI-NH2), for which the pKi in data set [1] is 4.64.

As to `N=C(N)NCCC[C@@H](NC(=O)[C@@H](CCCNC(=N)N)NC(=O)[C@@H]1CCCN1C(=O)c1ccccc1)C(=O)N[C@@H](CCC(N)=O)C(=O)N[C@H](CN[C@H]1CSSC[C@@H](C(N)=O)NC1=O)CC1CCCCC1`, the half-life in data set [2] worked out at 16 h. The compound also gave a pKi in data set [1] of 6.87.

By pKi is commonly meant −log10 of the Ki, conventionally taken in molar units. As a reminder, the half-life is how long it takes for the measured level to halve.
